# Only some compounds are listed: those with a hit (about 5.4% of all), similar ones and a draw of the others.
# Mdm2 MdmX PPI: inhibitors of human Mdm2-MdmX association, primary screen, cell-based, luminescence, split luciferase, SaOS-2, uHTS | 3% of 330,000 active | inhibition, % at 8 µM | Protein Mdm4 (Homo sapiens) + E3 ubiquitin-protein ligase Mdm2 (Homo sapiens), … | SaOS-2 split-luciferase Mdm2/MdmX complementation | AID 485346, 2010;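 active = inhibition of at least 50% at 8 µM in the primary screen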
# Target sequence (O15151 whole entry, looked up): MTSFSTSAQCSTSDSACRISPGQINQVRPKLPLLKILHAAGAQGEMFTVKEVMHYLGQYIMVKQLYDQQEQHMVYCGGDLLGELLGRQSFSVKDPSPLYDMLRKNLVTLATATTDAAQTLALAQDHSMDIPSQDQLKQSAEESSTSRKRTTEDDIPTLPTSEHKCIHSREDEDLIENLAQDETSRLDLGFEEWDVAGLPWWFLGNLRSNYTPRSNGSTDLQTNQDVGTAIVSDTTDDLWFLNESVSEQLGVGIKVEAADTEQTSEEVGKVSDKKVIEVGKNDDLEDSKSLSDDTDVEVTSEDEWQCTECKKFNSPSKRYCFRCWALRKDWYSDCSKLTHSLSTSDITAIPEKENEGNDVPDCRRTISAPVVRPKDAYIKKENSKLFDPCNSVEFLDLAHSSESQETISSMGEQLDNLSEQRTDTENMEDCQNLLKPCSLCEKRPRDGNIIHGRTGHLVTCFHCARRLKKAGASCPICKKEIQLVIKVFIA
# Target sequence (Q00987 whole entry, looked up): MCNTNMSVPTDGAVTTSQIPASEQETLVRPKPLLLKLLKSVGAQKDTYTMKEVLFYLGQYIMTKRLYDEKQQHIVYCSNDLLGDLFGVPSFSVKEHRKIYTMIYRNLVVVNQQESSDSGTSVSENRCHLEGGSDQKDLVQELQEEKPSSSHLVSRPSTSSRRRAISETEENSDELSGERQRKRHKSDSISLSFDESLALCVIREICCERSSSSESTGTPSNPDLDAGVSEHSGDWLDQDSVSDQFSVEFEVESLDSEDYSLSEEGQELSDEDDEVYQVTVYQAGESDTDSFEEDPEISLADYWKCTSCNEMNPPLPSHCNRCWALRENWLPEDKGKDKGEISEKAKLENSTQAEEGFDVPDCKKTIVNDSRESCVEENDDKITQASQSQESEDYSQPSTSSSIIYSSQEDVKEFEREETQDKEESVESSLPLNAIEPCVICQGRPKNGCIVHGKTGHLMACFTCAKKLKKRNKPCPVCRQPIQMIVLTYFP
# aSyn 5UTR inh: MLPCN primary screen, SNCA 5' untranslated region; alpha-synuclein 5'UTR reporter, inhibitor activity; 0.82% of 300,000 active; inhibition, % (tested at 7.5 µM); AID 1813, 2009; in the data active = inhibition above about 60%;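 note: H4 neuroglioblastoma cells stably carrying SNCA 5'UTR luciferase fusion; 0% = DMSO wells and 100% = positive control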
# CSC inhib: cancer stem cell viability inhibitors, primary screen, luminescence. inhibition, % at 7.5 µM. cancer stem cell-like cells viability. AID 2717, 2010. 1.1% of 300,000 active; in the data active = inhibition above about 75%; tested in HMLE shEcad cells
# SKKanGAS inh: S. pyogenes SKKanGAS growth inhibitors in kanamycin, primary screen, streptokinase expression inhibitor project, SKKanGAS strain, BacTiter-Glo luminescence. 1.3% of 300,000 active. AID 1662, 2009. 6 h. inhibition, % at 7.5 µM;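 active = mean replicate score, as percent of positive control median, at least 50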;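 note: strain carries kanamycin resistance gene driven by streptokinase promoter and grows in 40 µg/ml kanamycin; loss of luminescence reflects streptokinase promoter inhibition or plain growth inhibition; 0% = median of DMSO wells and 100% = positive control at its reference dose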
# T cruzi repl: inhibitors of intracellular T. cruzi growth, primary screen, luminescence, NIH3T3 host cells. T. cruzi beta-gal in NIH3T3, 90 h. inhibition, % (concentration not given with the values). 1.4% of 300,000 active. AID 1885, 2009;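 active = mean inhibition across valid replicates above about 55%, limit read from the data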;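 note: signal also drops with host cell toxicity which is not excluded here; 0% = plate median of DMSO wells and 100% = zero luminescence signal; higher percent means less beta-gal luminescence so fewer parasites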
#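 Incubation – ≥90 h infection period, 3 h prior cell attachment · System – NIH/3T3 fibroblasts plus reporter T. cruzi · Doses – compound pinned at 50 nL/well, DMSO · Read-out basis – percent inhibition of parasite-derived β-gal signal · Signal – luminescent β-galactosidase signal after 60 min lysis · Also added – 5000 T. cruzi trypomastigotes/well · Medium – Low-serum DMEM with 2% FBS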
# The depositor's hits bear a star; ? = inconclusive; . = no result given.
SMILES,Mdm2 MdmX PPI,aSyn 5UTR inh,CSC inhib,SKKanGAS inh,T cruzi repl
C/C(=N\NC(=O)c1cccc(S(=O)(=O)N2CCCC2)c1)c1cccs1,1,-59,1,-9,-10
O=C1c2cccc([N+](=O)[O-])c2C(=O)N1CCO,-8,-18,-18,-10,0
COc1ccc(C(=O)/C=C/c2ccc(O)cc2)c(O)c1CC=C(C)C,11,-41,-15,89*,13
COc1cccc(N(C(=O)CCl)C(C(=O)NCCc2ccccc2)c2cccs2)c1 (configuration not stated),.,-112,67,-6,30
COc1ccc(NC(=O)CSc2nc(O)cc(=O)n2-c2ccccc2OC)cc1,15,-4,-9,87*,2
NS(=O)(=O)c1cc2c(cc1Cl)NC(c1ccccc1OCC(=O)O)NS2(=O)=O (configuration not stated),29,-16,-10,8,-8
COc1ccc(-c2nc3ccccc3s2)cc1O,2,85*,25,0,-2
COc1cccc(-c2coc3c(C)c4oc(=O)c(CCC(=O)O)c(C)c4cc23)c1,-7,-3,13,51*,1
Cc1cc2nc(C)c(=O)n(C)c2cc1C,13,12,-13,-10,-6
CS(=O)(=O)N(CC(=O)N1CCCCCC1)c1ccc(Br)cc1,0,10,-21,0,-11
CCCCN(CC)CCCNC(=S)Nc1ccc2nc3n(c(=O)c2c1)CCCCC3,22,10,-6,-3,56*
O=[N+]([O-])c1cc(O)c2ncccc2c1,44,70*,13,?,-18
CC(C)C1O/C(=N/C(=O)Nc2ccc(Cl)c(Cl)c2)NC1=O (configuration not stated),36,-20,49,79*,4
CC1(C)CC(NCCN2CCN(C3=CC(=C(C#N)C#N)CC(C)(C)C3)CC2)=CC(=C(C#N)C#N)C1,40,33,9,32,86*
CC(C)(C)c1nnc(N/N=C/c2ccccc2)n(N)c1=O,8,-34,-6,10,-4
CCOC(=O)c1cnc(-n2cc(C)cn2)nc1Nc1ccccc1OCC,34,38,11,90*,31
CC(C)(C)[C@H]1CCC(=O)N([C@H](CSc2ccccc2)Cc2ccccc2)CC1,11,-3,139*,63*,43
Nc1cc(=O)[nH]c(SCC(=O)NNC(=O)c2ccccc2)n1,-3,-12,.,-15,-2
CCS(=O)(=O)c1ccccc1C(=O)NC1CCCc2ccccc21 (configuration not stated),0,5,-14,-4,-8
Cc1ccc(N2C(=O)c3ccccc3C2Nc2ccccc2F)nc1 (configuration not stated),-1,-27,39,-8,6
CC(C)(C)C(=O)Cn1ncc(Br)c(Br)c1=O,.,-92,.,1,61*
CN(CC(=O)Nc1cccc(F)c1)C(=O)CN1C(=O)C2CC=CCC2C1=O (configuration not stated),18,-8,-7,.,1
COc1ccc(-c2ncc(CN3CCN(CCC(C)C)C(CCO)C3)cn2)cc1 (configuration not stated),-3,-111,-4,-1,61*
CC1Cc2ccccc2N1S(=O)(=O)c1cccc(C(=O)NCc2ccco2)c1 (configuration not stated),23,.,-17,.,.
Cn1cccc1/C=N/NC(=O)c1ccn[nH]1,-32,-19,0,3,-5
SMILES,Mdm2 MdmX PPI,aSyn 5UTR inh,CSC inhib,SKKanGAS inh,T cruzi repl
COC(=O)c1ccc2c(=O)n(CC3CCCO3)c(SCC(=O)NCCc3ccc(S(N)(=O)=O)cc3)nc2c1 (configuration not stated),6,-4,-1,-7,16
COc1ccccc1-c1cc(-c2ccccc2)nc(SCC(=O)O)c1C#N,6,-12,11,84*,4
c1ccc(-c2nc3ccccn3c2NCc2ccc3c(c2)OCO3)cc1,6,-38,-5,-3,18
O=C(/C=C/c1cccc(Br)c1)c1ccc2c(c1)OCO2,43,-72,78*,28,12
Cc1cc(C(=O)NNc2ccccc2F)no1,20,-9,52,-3,61*
Cc1ccc(Oc2ccc3c(c2)C(=O)N(c2ccc(S(=O)(=O)Nc4nccs4)cc2)C3=O)cc1,14,-12,-6,93*,0
CCn1c(=NC(=O)CS(=O)(=O)c2ccc(C)cc2)sc2cccc(OC)c21,10,1,43,-3,59*
CCc1nc2cccnc2n1-c1ccc(CC(=O)NCCOC)cc1,0,2,-5,-4,-11
O=C(c1ccc(Cl)cc1)C1CCCN(Cc2cccn2-c2cccnc2)C1 (configuration not stated),4,-11,-8,6,58*
O=C(Cn1cccc1C(=O)c1ccccc1)NCCCN1CCOCC1,10,6,16,-7,-13
Cc1cc(C(F)(F)F)nn1CC(=O)N1CCOCC1,-9,6,6,0,-12
OC(c1cc(-c2ccc(Cl)cc2)nc2ccccc12)C1CCCCN1 (configuration not stated),.,96*,116*,11,50
COc1cc2nc(=S)n3[nH]c(CCn4nc(C)cc4C)nc3c2cc1OC,18,8,-2,51*,41
O=C(N/N=C/c1ccccn1)c1ccc(N/N=C/c2ccccn2)cc1,-60,-132,23,1,-29
Cc1[nH]c2ccccc2c1CCN(Cc1cccnc1)C(=S)Nc1cccc(F)c1,29,17,4,-3,58*

# High-throughput results from PubChem BioAssay.
